Broadly, the IC50 is the concentration at which inhibition is half-maximal. Lower therefore signals inhibition by little substance.

The source of these data is ChEMBL document CHEMBL2016570, “Synthesis, biological evaluation, and molecular docking studies of 1,3,4-thiadiazol-2-amide derivatives as novel anticancer agents” (Bioorg Med Chem, 2012).

Assay [1] concerns MCF7. Briefly: Antiproliferative activity against human MCF7 cells after 48 hrs by MTT assay. The conditions noted are these: MCF7, 48 h. It counts as functional, cell-based. The method, boiled down:
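MCF-7 cells were grown to log phase in RPMI 1640 with 10% FBS, diluted to 2 × 10⁴ cells/mL and seeded, then held 24 h at 37 °C, 5% CO₂. Compounds at pre-set concentrations went into six wells, with staurosporine as positive reference, for 48 h. MTT in PBS (2.5 mg/mL) was added, incubation ran overnight at 37 °C, and OD was read at 570 nm. Triplicate wells per concentration; assay run ≥3 times.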
Background: Tetrazolium assays rely on reduction of a dye to a coloured formazan, in cell work by metabolically active cells.

Assay [2] deals with B16-F10. In words: Antiproliferative activity against mouse B16F10 cells after 48 hrs by MTT assay. It counts as functional, cell-based. The conditions noted are these: B16-F10, 48 h.
The nature of assay [3]: Inhibition of bovine brain FAK after 20 mins by turbidimetry. Also on record: species or system Bos taurus.
The target in assay [4] is Focal adhesion kinase 1 (Homo sapiens) (UniProt Q05397). In words: Inhibition of FAK in human MCF7 cells at 2 to 8 uM by Western blot analysis. It counts as cell-based. The method, boiled down: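 After treatment, cells were PBS-washed and lysed in Tris/NaCl/PMSF/Na₃VO₄/NP-40/glycerol buffer with phosphatase and protease inhibitors, then spun at 12,000g for 5 min. Protein was measured by BCA, resolved on 10% SDS–PAGE and transferred to PVDF. Membranes were blocked in 5% nonfat milk for 2 h at room temperature, probed with primary antibodies overnight at 4 °C, then HRP secondary. Representative of three independent experiments.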
On the technique in general: A western blot detects proteins with antibodies after separation by electrophoresis.

The structures appear in SMILES notation. Active and inactive are the calls of the source. The rule behind the calls is not given here.

Sequence of Focal adhesion kinase 1 (Homo sapiens) (Q05397 2-1052 limits assumed): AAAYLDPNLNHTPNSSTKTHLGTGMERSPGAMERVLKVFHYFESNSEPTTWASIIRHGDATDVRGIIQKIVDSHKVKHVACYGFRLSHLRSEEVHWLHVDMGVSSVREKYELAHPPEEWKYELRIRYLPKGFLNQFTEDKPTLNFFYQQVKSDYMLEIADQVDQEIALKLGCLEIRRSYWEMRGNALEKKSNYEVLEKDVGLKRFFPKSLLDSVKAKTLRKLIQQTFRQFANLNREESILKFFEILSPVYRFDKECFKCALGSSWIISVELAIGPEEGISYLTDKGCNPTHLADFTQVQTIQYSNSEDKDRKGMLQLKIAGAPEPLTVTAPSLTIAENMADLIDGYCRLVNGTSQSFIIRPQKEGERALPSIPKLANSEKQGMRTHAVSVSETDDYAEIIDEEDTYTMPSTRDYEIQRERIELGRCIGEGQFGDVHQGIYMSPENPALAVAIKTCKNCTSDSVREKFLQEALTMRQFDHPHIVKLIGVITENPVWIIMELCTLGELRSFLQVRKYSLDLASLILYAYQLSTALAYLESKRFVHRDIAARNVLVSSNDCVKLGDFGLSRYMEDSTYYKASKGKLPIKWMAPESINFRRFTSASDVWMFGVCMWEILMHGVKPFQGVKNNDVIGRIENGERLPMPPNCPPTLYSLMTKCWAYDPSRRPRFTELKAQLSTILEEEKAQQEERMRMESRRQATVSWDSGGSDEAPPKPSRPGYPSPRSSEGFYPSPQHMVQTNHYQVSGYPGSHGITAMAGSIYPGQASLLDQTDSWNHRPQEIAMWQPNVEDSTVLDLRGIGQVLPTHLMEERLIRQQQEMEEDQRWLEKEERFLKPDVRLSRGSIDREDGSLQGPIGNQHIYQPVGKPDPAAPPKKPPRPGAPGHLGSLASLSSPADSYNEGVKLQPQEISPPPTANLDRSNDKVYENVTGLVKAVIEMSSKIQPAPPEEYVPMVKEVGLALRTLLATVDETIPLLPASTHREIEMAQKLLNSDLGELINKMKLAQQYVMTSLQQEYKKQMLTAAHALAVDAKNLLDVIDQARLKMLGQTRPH

For `O=C(Nc1nnc(-c2ccc(F)cc2)s1)c1ccccc1`, the IC50 in assay [1] stood at 5.35 µM; in assay [2] it was 4.75 µM; in assay [3] it was 15.5 µM.
Consider `Cc1ccc(-c2nnc(NC(=O)c3cccnc3)s2)cc1`, for which the IC50 in assay [1] stood at 4.52 µM; in assay [2], 3.88 µM; in assay [3], 12.4 µM.
As for `COc1ccc(-c2nnc(NC(=O)c3cccnc3)s2)cc1`, the concentration for half-maximal inhibition (IC50) in assay [1] is 2.99 µM; in assay [2], 2.36 µM; in assay [3], 9.75 µM.
On to `Cc1ccc(-c2nnc(NC(=O)c3ccccc3)s2)cc1`, for which the results for the IC50 in assay [1], in assay [2] and in assay [3] were 3.57 µM, 3.52 µM and 11.7 µM, respectively.
As to `O=C(Nc1nnc(-c2ccc(F)cc2)s1)c1cc(Cl)ccc1O`, the figures for the IC50 in assay [1], in assay [2] and in assay [3] were 0.75 µM, 0.68 µM and 6.13 µM, respectively.
The corresponding values for `COc1ccc(C(=O)Nc2nnc(-c3ccccc3)s2)cc1` are 1.83 µM, 1.75 µM and 7.89 µM.
The corresponding values for `O=C(Nc1nnc(-c2ccccc2)s1)c1ccc(F)cc1` are 4.85 µM, 4.36 µM and 14 µM.
On to `O=C(Nc1nnc(-c2ccc(F)cc2)s1)c1cc(Br)ccc1O`, for which the IC50 in assay [1] stood at 0.86 µM; in assay [2], 1.02 µM; in assay [3], 6.41 µM.
As to `O=C(Nc1nnc(-c2ccccc2)s1)c1cccnc1`, the values for the IC50 in assay [1], in assay [2] and in assay [3] were 8.22 µM, 6.18 µM and 18.6 µM, respectively.
For `O=C(Nc1nnc(-c2ccccc2)s1)c1cc(Br)ccc1O`, the IC50 came out at 1.28 µM in assay [1], 1.28 µM in assay [2] and 7.25 µM in assay [3].
For the compound `Cc1ccc(-c2nnc(NC(=O)c3ccccc3O)s2)cc1`, the IC50 turned out to be 2.36 µM in assay [1], 1.97 µM in assay [2] and 8.54 µM in assay [3].
For the compound `O=C(Nc1nnc(-c2ccc(F)cc2)s1)c1ccccc1O`, the values for the IC50 in assay [1], in assay [2] and in assay [3] were 1.21 µM, 1.16 µM and 7.02 µM, respectively.
In the case of `COc1ccc(-c2nnc(NC(=O)c3ccccc3O)s2)cc1`, the IC50 in assay [1] stood at 2.17 µM; in assay [2], 1.39 µM; in assay [3], 7.47 µM.
For `O=C(Nc1nnc(-c2ccccc2)s1)c1cc(Cl)ccc1O` the same measures were 1.12 µM, 1.14 µM and 6.89 µM.
For `COc1ccc(-c2nnc(NC(=O)c3ccccc3)s2)cc1` the same measures were 1.55 µM, 1.58 µM and 7.71 µM.
The corresponding values for `O=C(Nc1nnc(-c2ccccc2)s1)c1ccccc1O` are 2.76 µM, 2.02 µM and 9.36 µM.
In assay [1], `CN[C@@H]1C[C@H]2O[C@@](C)([C@@H]1OC)n1c3ccccc3c3c4c(c5c6ccccc6n2c5c31)C(=O)NC4` [STAUROSPORINE] registered an IC50 of 3.07 µM.
Take `O=C(Nc1nnc(-c2ccc(Cl)cc2)s1)c1cc(Br)ccc1O`: the values for the IC50 in assay [1], in assay [2] and in assay [3] were 0.67 µM, 0.56 µM and 5.85 µM, respectively.
In the case of `O=C(Nc1nnc(-c2ccccc2)s1)c1ccc(Cl)cc1`, the IC50 in assay [1] amounted to 4.49 µM; in assay [2] it was 4.65 µM; in assay [3], 11.9 µM.
Regarding `O=C(Cc1ccccc1)Nc1nnc(-c2ccc(Br)cc2)s1`, the IC50 in assay [1] was 7.52 µM; in assay [2], 9.06 µM; in assay [3] it was 21.5 µM.
Turning to `O=C(Cc1ccccc1)Nc1nnc(-c2ccc(Cl)cc2)s1`, the results for the IC50 in assay [1], in assay [2] and in assay [3] were 6.47 µM, 8.23 µM and 19.7 µM, respectively.
For `O=C(Nc1nnc(-c2ccccc2)s1)c1ccccc1` the same measures were 5.87 µM, 5.15 µM and 16.2 µM.
Turning to `O=C(Nc1nnc(-c2ccc(Cl)cc2)s1)c1ccccc1O`, the IC50 in assay [1] worked out at 1.02 µM; in assay [2], 1.15 µM; in assay [3], 6.79 µM.
For `O=C(Nc1nnc(-c2ccc(Cl)cc2)s1)c1cc(Cl)ccc1O`, the IC50 in assay [1] worked out at 0.45 µM; in assay [2] it was 0.31 µM; in assay [3] it was 5.32 µM. Moreover, the inhibition entry in assay [4] is “Active”.
For the compound `O=C(Nc1nnc(-c2ccc(Cl)cc2)s1)c1ccccc1`, the figures for the IC50 in assay [1], in assay [2] and in assay [3] were 4.85 µM, 4.06 µM and 12.7 µM, respectively.
As for `Cc1ccc(C(=O)Nc2nnc(-c3ccccc3)s2)cc1`, the values for the IC50 in assay [1], in assay [2] and in assay [3] were 3.28 µM, 2.76 µM and 9.84 µM, respectively.
